Assay results: ChEMBL document CHEMBL1777776, “Identification of 2-mercaptohexanoic acids as dual inhibitors of 5-lipoxygenase and microsomal prostaglandin E₂ synthase-1” (Bioorg Med Chem, 2011)
Activity calls are given as the source filed them. The rule behind the calls is not given here.

Tests used:
[1] = molecular target: T1, Polyunsaturated fatty acid lipoxygenase ALOX15 (Homo sapiens) (UniProt P16050); assay: Inhibition of 15-lipoxygenase in A23187-stimulated human PMNL assessed as reduction of 15(S)-H(P)ETE formation up to 10 uM preincubated 15 mins by RP-HPLC analysis in presence of exogenous arachidonic acid
T1 sequence (whole entry): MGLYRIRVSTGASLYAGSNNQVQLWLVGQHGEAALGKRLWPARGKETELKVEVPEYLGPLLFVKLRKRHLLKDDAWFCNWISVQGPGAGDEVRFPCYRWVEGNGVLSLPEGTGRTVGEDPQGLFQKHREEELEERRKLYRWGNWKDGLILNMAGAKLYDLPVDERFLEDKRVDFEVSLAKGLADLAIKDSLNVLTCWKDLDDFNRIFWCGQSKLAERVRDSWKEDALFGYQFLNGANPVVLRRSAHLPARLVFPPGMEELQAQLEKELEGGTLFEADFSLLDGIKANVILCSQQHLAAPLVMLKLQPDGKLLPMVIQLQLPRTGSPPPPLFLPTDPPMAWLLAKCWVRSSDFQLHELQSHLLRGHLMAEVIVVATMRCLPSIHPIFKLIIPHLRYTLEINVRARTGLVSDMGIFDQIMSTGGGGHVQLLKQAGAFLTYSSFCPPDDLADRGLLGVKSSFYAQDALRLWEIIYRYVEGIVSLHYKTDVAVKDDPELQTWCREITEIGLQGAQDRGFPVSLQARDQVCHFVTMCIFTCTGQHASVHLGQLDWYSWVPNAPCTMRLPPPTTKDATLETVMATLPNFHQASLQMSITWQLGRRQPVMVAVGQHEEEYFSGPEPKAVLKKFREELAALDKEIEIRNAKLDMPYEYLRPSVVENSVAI
Summary of the method: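 Freshly isolated human PMNL (5 × 10⁶/ml PGC buffer: PBS pH 7.4, 1 mg/ml glucose, 1 mM CaCl₂) preincubated with compound 15 min at 37 °C. Stimulated with 2.5 µM A23187 plus exogenous AA for 10 min at 37 °C. Stopped with methanol, PGB₁ added as internal standard, lipoxygenase products analysed by HPLC. Mean of n = 3–5.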

[2] = molecular target: T2, Cytosolic phospholipase A2 (Homo sapiens) (UniProt P47712); assay: Inhibition of cPLA2 assessed as residual activity at 10 uM after 5 mins
T2 sequence (whole entry): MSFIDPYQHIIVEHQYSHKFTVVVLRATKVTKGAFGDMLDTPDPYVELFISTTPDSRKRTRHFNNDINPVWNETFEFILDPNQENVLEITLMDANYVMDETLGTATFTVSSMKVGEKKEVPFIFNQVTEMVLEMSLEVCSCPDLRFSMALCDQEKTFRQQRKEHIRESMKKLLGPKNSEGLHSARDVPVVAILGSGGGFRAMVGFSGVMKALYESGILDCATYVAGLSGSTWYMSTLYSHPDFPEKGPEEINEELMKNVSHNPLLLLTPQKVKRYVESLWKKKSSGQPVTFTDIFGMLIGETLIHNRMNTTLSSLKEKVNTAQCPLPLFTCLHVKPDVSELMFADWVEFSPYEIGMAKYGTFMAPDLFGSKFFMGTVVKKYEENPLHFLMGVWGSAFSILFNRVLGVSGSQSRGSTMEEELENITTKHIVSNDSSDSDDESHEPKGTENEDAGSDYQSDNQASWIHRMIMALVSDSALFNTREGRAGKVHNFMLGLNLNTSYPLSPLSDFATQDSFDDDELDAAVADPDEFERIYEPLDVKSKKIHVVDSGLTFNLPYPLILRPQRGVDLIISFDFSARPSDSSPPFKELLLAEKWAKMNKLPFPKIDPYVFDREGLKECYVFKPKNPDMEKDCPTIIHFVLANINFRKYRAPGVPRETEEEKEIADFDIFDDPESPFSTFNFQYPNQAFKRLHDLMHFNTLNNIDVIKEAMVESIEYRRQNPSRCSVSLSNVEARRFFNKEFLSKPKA

CCCCC(Sc1ccc(OCCCOc2ccc(-c3ccccc3)cc2)cc1)C(=O)O (configuration not stated)
inhibition [1]: inactive | Activity [2]: 106%
